In one series the test system is Leishmania tropica. In words: Antileishmanial activity against Leishmania tropica MHOM/IT/2012/ISS3130 promastigotes after 72 hrs by MTT assay. In kind it is functional, organism-based. The conditions noted are these: MHOM/IT/2012/ISS3130, 72 h. The essentials: (§1)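 Promastigotes grown in Schneider's medium with 10% FCS at 22 °C. Assay in RPMI with 10% FCS, 20 mM Hepes and 2 mM glutamine, 5×10⁶ parasites/mL, seven serial dilutions from DMSO stocks, 72 h at 22 °C. MTT added for 3 h, pellet lysed in SDS/DMF, A550 read against 650 nm reference. IC50 given as mean of separate duplicate experiments; amphotericin B as reference.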
A general note: Tetrazolium assays rely on reduction of a dye to a coloured formazan, in cell work by metabolically active cells.

The test system of series [1] is Leishmania infantum. In words: Antileishmanial activity against amastigote stage of Leishmania infantum infected in PMA-differentiated human THP1 cells assessed as inhibition of parasite growth at 0.5 uM after 72 hrs by Giemsa staining based light microscopy relative to control. In kind it is functional. Conditions: THP-1, 72 h. Summed up:
(§2)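 THP-1 cells at 5×10⁵ cells/mL differentiated with 0.1 μM PMA for 48 h, then infected with metacyclic L. infantum promastigotes (1:10 macrophage:parasite) for 24 h. Washed monolayers exposed to compound for 72 h, methanol-fixed and Giemsa-stained. Percent infected macrophages versus untreated scored by light microscopy, and IC50 derived. Single-concentration values are means of two or three experiments, IC50 of two.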

Series [2] can be described thus: Selectivity index, ratio of IC50 for PMA-differentiated human THP1 cells to IC50 for Leishmania tropica MHOM/IT/2012/ISS3130 promastigotes. The conditions noted are these: read-out: Ratio IC50. In kind it is toxicity.
For series [3], the system named is Mus musculus. In words: Toxicity in C57Bl/6 mouse assessed as survival at 300 mg/kg, po administered as single dose measured twice daily up to 30 days. In kind it is organism-based. Conditions: in vivo, 720 h. Summed up: (§3)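 Healthy female C57Bl/6 mice, groups of four or five, received one oral dose. Compound was first dissolved in DMSO, then suspended in 0.5% hydroxyethylcellulose-0.1% Tween 80. Behaviour and appearance were checked twice daily for 30 days. A dose counted as tolerated if all mice survived 30 days with normal appearance and behaviour.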

The subject of series [4] is Leishmania infantum. In words: Antileishmanial activity against Leishmania infantum MHOM/TN/80/IPT1 promastigotes after 72 hrs by MTT assay. In kind it is functional, organism-based. Conditions: MHOM/TN/80/IPT1, 72 h. The essentials:
as §1

Series [5] can be described thus: Selectivity index, ratio of IC50 for PMA-differentiated human THP1 cells to IC50 for amastigote stage of Leishmania infantum infected in PMA-differentiated human THP1 cells. Conditions: read-out: Ratio IC50. In kind it is toxicity.
Series [6] can be described thus: Selectivity index, ratio of IC50 for PMA-differentiated human THP1 cells to IC50 for Leishmania infantum MHOM/TN/80/IPT1 promastigotes. In kind it is toxicity. The conditions noted are these: read-out: Ratio IC50.
For another series, the system named is THP-1. In words: Cytotoxicity against PMA-differentiated human THP1 cells after 72 hrs by MTT assay. In kind it is cell-based. Conditions: THP-1, 72 h. Summed up:
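THP-1 cells at 5×10⁵ cells/mL, differentiated with 0.1 μM PMA for 48 h, then exposed to serial dilutions for 72 h. Viability read by MTT; IC50 for growth inhibition. Duplicate experiments, mean reported.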

The subject of series [7] is Leishmania infantum. Kind of series: Antileishmanial activity against amastigote stage of Leishmania infantum infected in PMA-differentiated human THP1 cells assessed as inhibition of parasite growth after 72 hrs by Giemsa staining based light microscopy. Conditions: THP-1, 72 h. The class given is functional, organism-based. Summed up: as §2
In series [8] the test system is Mus musculus. Kind of series: Toxicity in C57Bl/6 mouse assessed as effect on normal appearance at 300 mg/kg, po administered as single dose measured twice daily up to 30 days. In kind it is organism-based. The conditions noted are these: in vivo, 720 h. The essentials:
as §3

Series [9] relates to Leishmania infantum. Kind of series: Antileishmanial activity against Leishmania infantum MHOM/TN/1980/IPT-1 amastigotes infected in Balb/c mouse assessed as reduction in liver parasite load at 100 mg/kg, po administered for 4 days measured post last dose relative to control. In kind it is functional. Set-up: scale not given: the % may be the effect or the level left. The essentials: (§4)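 Balb/c mice (18-20 g) inoculated via tail vein with 2×10⁶ semi-purified L. infantum IPT-1 amastigotes. Dosing p.o. (0.1% Tween/0.5% HEC in water, or water) or s.c. (sunflower oil, or water) for 4 or 5 consecutive days from day 9 post-infection.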

Series [10] relates to Leishmania infantum. In words: Antileishmanial activity against Leishmania infantum MHOM/TN/1980/IPT-1 amastigotes infected in Balb/c mouse assessed as reduction in liver parasite load at 5 mg/kg, sc administered for 5 days measured post last dose relative to control. Set-up: scale not given: the % may be the effect or the level left. In kind it is functional. The essentials:
(§5)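 Balb/c mice (18-20 g) inoculated via tail vein with 2×10⁶ semi-purified L. infantum IPT-1 amastigotes. Dosing p.o. (0.1% Tween/0.5% HEC in water, or water) or s.c. (sunflower oil, or water) for 4 or 5 consecutive days from day 9 post-infection. On day 13 or 14, liver weight × amastigotes per liver cell gives relative load, expressed versus the untreated control group mean.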

The test system of series [11] is Mus musculus. Kind of series: Toxicity in Balb/c mouse infected with Leishmania infantum MHOM/TN/1980/IPT-1 amastigotes assessed as death at 100 mg/kg, administered for 4 days measured on day 10 to 12. In kind it is organism-based. Conditions: in vivo, 96 h.
Series [12] relates to BMDM. Kind of series: Induction of reactive oxygen species production in IFNgamma-primed mouse BMDM measured after 24 hrs by H2DCFDA probe based assay. In kind it is functional, cell-based.
The subject of series [13] is BMDM. In words: Induction of nitric oxide production in IFNgamma-primed mouse BMDM measured after 24 hrs by Griess assay. In kind it is functional, cell-based.
For series [14], the system named is Leishmania infantum. Kind of series: Antileishmanial activity against Leishmania infantum MHOM/TN/1980/IPT-1 amastigotes infected in Balb/c mouse assessed as reduction in liver parasite load at 60 mg/kg, po administered for 4 days measured post last dose relative to control. The class given is functional. Set-up: scale not given: the % may be the effect or the level left. The essentials:
as §5

Series [15] concerns Leishmania infantum. In words: Antileishmanial activity against Leishmania infantum MHOM/TN/1980/IPT-1 amastigotes infected in Balb/c mouse assessed as reduction in liver parasite load at 10 mg/kg, sc administered for 4 days measured post last dose relative to control. The class given is functional. Set-up: scale not given: the % may be the effect or the level left. The essentials:
as §5

In series [16] the test system is Mus musculus. In words: Toxicity in C57Bl/6 mouse assessed as effect on normal behavior at 300 mg/kg, po administered as single dose measured twice daily up to 30 days. Conditions: in vivo, 720 h. In kind it is organism-based. Summed up: as §3
For series [17], the system named is Leishmania infantum. In words: Antileishmanial activity against Leishmania infantum MHOM/TN/1980/IPT-1 amastigotes infected in po dosed Balb/c mouse assessed as reduction in liver parasite load administered for 4 to 5 days measured post last dose. The class given is functional, organism-based. The essentials: as §4
Series [18] concerns Leishmania infantum. In words: Antileishmanial activity against Leishmania infantum MHOM/TN/1980/IPT-1 amastigotes infected in sc dosed Balb/c mouse assessed as reduction in liver parasite load administered for 4 to 5 days measured post last dose. The class given is functional, organism-based. The essentials: as §4

One may read the IC50 as the concentration needed to halve the response being measured. The term inhibition denotes the share of the control response that was lost under treatment.

Turning to `Fc1ccc2scc(-c3ccc(CNCCCCNc4ccnc5ccccc45)cc3)c2c1`, the IC50 with Leishmania tropica is 1020 nM; in the series with Leishmania infantum [4] it was 1240 nM; in the series on THP-1, 2350 nM; in the series on Leishmania infantum [7], 650 nM. For the same compound, the inhibition at 0.5 µM in the series with Leishmania infantum [1] worked out at 42.7%. Moreover, the values for the selectivity ratio in series [2], in series [5] and in [6] were 2.3, 3.61 and 1.9, respectively. In addition, the Activity result in the series with Mus musculus [3] is listed as “Toxic”.

For `Cl.Cl.Cl.Cl.Clc1ccc2c(NCCCN3CCN(CCCNCCC45CC6CC(CC(C6)C4)C5)CC3)ccnc2c1`, the IC50 turned out to be 510 nM in the series on Leishmania tropica, 520 nM with Leishmania infantum [4], 1000 nM with THP-1 and 310 nM in the series on Leishmania infantum [7]. In addition, the Activity entry was “Non-Toxic” with Mus musculus [8]; 100% in the series on Leishmania infantum [9]; 57% in the series on Leishmania infantum [10]; “Non-Toxic” in the series with Mus musculus [3]; “Toxic” with Mus musculus [11]; “Dose-dependent effect” in the series on BMDM [12]. The Activity entry in the series with BMDM [13] was “Dose-dependent effect”; in the series with Leishmania infantum [14], 96%; in the series with Leishmania infantum [15] it was 81%; with Mus musculus [16], “Non-Toxic”; with Leishmania infantum [17] it was “Dose-dependent effect”; with Leishmania infantum [18] it was “Dose-dependent effect”. In addition, the inhibition at 0.5 µM in the series on Leishmania infantum [1] is 72.2%. The figures for the selectivity ratio in [2], in [5] and in series [6] were 2, 3.22 and 1.9, respectively.

On to `Clc1ccc2c(NCCCNCc3csc4ccccc34)ccnc2c1`, for which the IC50 in the series with Leishmania tropica came out at 1310 nM; in the series on Leishmania infantum [4] it was 1140 nM; with THP-1, 2960 nM; with Leishmania infantum [7], 1850 nM. The inhibition at 0.5 µM in the series on Leishmania infantum [1] was found to be 26.4%. Further, the selectivity ratio in [2] was found to be 2.3; in series [5], 1.6; in series [6], 2.6.

Values taken from ChEMBL document CHEMBL4196114 (ACS Med Chem Lett, 2018).
